Laboratory results: ChEMBL document CHEMBL1141616, “Structure-activity relationships in the inhibition of monoamine oxidase B by 1-methyl-3-phenylpyrroles” (Bioorg Med Chem, 2008)
pKi: −log10 of the molar value. The source made the active and inactive calls. The rule behind the calls is not given here.

Key:
[1] = organism: Bos taurus; experiment: Inhibition of beef liver mitochondrial MAOB at 200 uM
[2] = Inhibition of baboon liver mitochondrial MAOB; set-up: species or system Papio hamadryas
[3] = organism: Papio hamadryas; experiment: Inhibition of baboon liver mitochondrial MAOB at 5.20 uM
How it was run: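 Time-dependence test: baboon liver mitochondria (0.3 mg protein/mL) were preincubated with inhibitor at 5.20 µM in 100 mM sodium phosphate, pH 7.4, for 0, 15, 30 and 60 min at 37 °C. This was then diluted to 0.15 mg protein/mL with 90 µM MMTP, giving a final inhibitor concentration of 2.60 µM. Incubated 15 min at 37 °C, stopped with perchloric acid, and MMDP⁺ was measured.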

Structure (SMILES) | Activity [1] | pKi [2] | Activity [3]
Cn1ccc(-c2ccc(C(F)(F)F)cc2)c1 | inactive | 5.89 | Active
Cn1ccc(-c2cccc(F)c2)c1 | inactive | 4.41 | 
COc1ccc(-c2ccn(C)c2)cc1 | inactive | 4.44 | 
Cn1ccc(-c2ccc(Br)cc2)c1 | inactive | 5.18 | 
Cn1ccc(-c2cccc(C(F)(F)F)c2)c1 | inactive | 5.18 | 
Cn1ccc(-c2ccccc2)c1 | inactive | 3.93 | 
Cn1ccc(-c2cccc(Cl)c2)c1 | inactive | 4.68 | 
COc1cccc(-c2ccn(C)c2)c1 | inactive | 4.38 | 

The remaining lines, values ahead:

Activity [1] | pKi [2] | Activity [3] | Structure (SMILES)
inactive | 4.84 |  | Cn1ccc(-c2cccc(Br)c2)c1
inactive | 4.25 |  | Cc1cccc(-c2ccn(C)c2)c1
inactive | 4.74 |  | Cn1ccc(-c2ccc(Cl)cc2)c1
inactive | 4.51 |  | Cn1ccc(-c2ccc(F)cc2)c1
inactive | 4.65 |  | Cc1ccc(-c2ccn(C)c2)cc1
